Holding throughout (type): functional
For one assay, the system named is Lichtheimia corymbifera. Nature of the assay: Antimicrobial activity against Mycocladus corymbiferus after 24 hrs by broth microdilution checkerboard procedure. The method, boiled down: (§1)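 CLSI broth microdilution for filamentous fungi, adapted to checkerboard; 1–3 isolates per species. Final ranges: amphotericin B and azoles 0.004–2 μg/ml; cyclosporine 0.125–8 μg/ml; tacrolimus and rapamycin 0.06–4 μg/ml, with extra runs at 0.001–0.06 μg/ml. Incubated 24 h at 35°C and read spectrophotometrically. MIC is the lowest concentration giving 50% inhibition (amphotericin B alone: 90%). Most tests run in duplicate.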

A further assay has as its system Rhizopus arrhizus. As to the kind of experiment: Antimicrobial activity against Rhizopus oryzae after 24 hrs by broth microdilution checkerboard procedure. A digest of the protocol:
as §1
For orientation: Dilution methods test growth across graded concentrations, often in twofold steps.

Assay [1] in a line: Antimicrobial activity against Rhizopus microsporus after 24 hrs by broth microdilution checkerboard procedure. A digest of the protocol:
as §1

A further assay concerns Mucor circinelloides. As to the kind of experiment: Antimicrobial activity against Mucor circinelloides after 24 hrs by broth microdilution checkerboard procedure. The method, boiled down: as §1
The next assay deals with Rhizomucor pusillus. As to the kind of experiment: Antimicrobial activity against Rhizomucor pusillus after 24 hrs by broth microdilution checkerboard procedure. A digest of the protocol:
as §1

A value given as a limit tells only on which side of the number the result lay.

These results are taken from ChEMBL document CHEMBL1649535, “In vitro interactions between antifungals and immunosuppressive drugs against zygomycetes” (2009).

With `CCC(C)n1ncn(-c2ccc(N3CCN(c4ccc(OCC5COC(Cn6cncn6)(c6ccc(Cl)cc6Cl)O5)cc4)CC3)cc2)c1=O` (centres undefined) [ITRACONAZOLE], the MIC (in the assay on Lichtheimia corymbifera; in the assay on Rhizopus arrhizus; in assay [1]; in the assay with Mucor circinelloides; in the assay on Rhizomucor pusillus) was 0.62 µg/mL in each case.
For the compound `C[C@@H](c1nc(-c2ccc(C#N)cc2)cs1)[C@](O)(Cn1cncn1)c1ccc(F)cc1F` [RAVUCONAZOLE], the minimal inhibitory concentration (MIC) (in the assay with Lichtheimia corymbifera; in the assay on Rhizopus arrhizus; in assay [1]; with Mucor circinelloides; in the assay on Rhizomucor pusillus) was 0.44 µg/mL in each case.
As for `CO[C@H]1C[C@@H]2CC[C@@H](C)[C@@](O)(O2)C(=O)C(=O)N2CCCC[C@H]2C(=O)O[C@H]([C@H](C)C[C@@H]2CC[C@@H](O)[C@H](OC)C2)CC(=O)[C@H](C)/C=C(\C)[C@@H](O)[C@@H](OC)C(=O)[C@H](C)C[C@H](C)/C=C/C=C/C=C/1C` [SIROLIMUS], the MIC – broadly, the lowest concentration that inhibits growth of the organism – in the assay on Lichtheimia corymbifera was above 4 µg/mL; in assay [1], at most 0.25 µg/mL; with Mucor circinelloides it was at most 0.25 µg/mL; in the assay with Rhizomucor pusillus, above 4 µg/mL.
As for `CC[C@@H]([C@H](C)O)n1ncn(-c2ccc(N3CCN(c4ccc(OC[C@@H]5CO[C@@](Cn6cncn6)(c6ccc(F)cc6F)C5)cc4)CC3)cc2)c1=O` [POSACONAZOLE], the MIC (with Lichtheimia corymbifera; in the assay on Rhizopus arrhizus; in assay [1]; in the assay with Mucor circinelloides; with Rhizomucor pusillus) was 0.57 µg/mL each time.
For `C[C@@H]1[C@H](O)[C@@H](C)/C=C/C=C/C=C/C=C/C=C/C=C/C=C/[C@H](O[C@@H]2O[C@H](C)[C@@H](O)[C@H](N)[C@@H]2O)C[C@@H]2O[C@](O)(C[C@@H](O)C[C@@H](O)[C@H](O)CC[C@@H](O)C[C@@H](O)CC(=O)O[C@H]1C)C[C@H](O)[C@H]2C(=O)O` [AMPHOTERICIN B], the minimum inhibitory concentration (MIC) (in the assay on Lichtheimia corymbifera; in the assay on Rhizopus arrhizus; in assay [1]; in the assay on Mucor circinelloides; in the assay on Rhizomucor pusillus) was 0.125 µg/mL in each case.
On to `C=CC[C@@H]1/C=C(\C)C[C@H](C)C[C@H](OC)[C@H]2O[C@@](O)(C(=O)C(=O)N3CCCC[C@H]3C(=O)O[C@H](/C(C)=C/[C@@H]3CC[C@@H](O)[C@H](OC)C3)[C@H](C)[C@@H](O)CC1=O)[C@H](C)C[C@@H]2OC` [TACROLIMUS ANHYDROUS], for which the minimum inhibitory concentration (MIC) in the assay on Lichtheimia corymbifera was at most 0.5 µg/mL; in the assay on Rhizopus arrhizus it was at most 0.5 µg/mL; in assay [1], above 4 µg/mL; with Mucor circinelloides, at most 0.5 µg/mL; in the assay with Rhizomucor pusillus, above 4 µg/mL.
